# According to ChEMBL document CHEMBL3421570, “Combinatorial Libraries As a Tool for the Discovery of Novel, Broad-Spectrum Antibacterial Agents Targeting the ESKAPE Pathogens” (J Med Chem, 2015):
# The source made the active and inactive calls. The calls are words filed in the database; no cut-off is given here.
# Tests used:
# Assay type in all cases: functional
# [1] = test system: Enterococcus faecium; assay: Antimicrobial activity against Enterococcus faecium assessed as inhibition of microbial growth after 24 hrs
# Procedure, shortened: (§1)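 Broth microdilution against multidrug-resistant clinical ESKAPE isolates. Overnight cultures (TSB for Gram-positives, LB for Gram-negatives) diluted 1:1000 in fresh medium, compound in DMF (≤2.0% DMF) added at decreasing concentrations, 37°C.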
# [2] = test system: Staphylococcus aureus; assay: Antimicrobial activity against Staphylococcus aureus assessed as inhibition of microbial growth after 24 hrs; procedure, shortened: as §1
# [3] = test system: Klebsiella pneumoniae; assay: Antimicrobial activity against Klebsiella pneumoniae assessed as inhibition of microbial growth after 24 hrs; procedure, shortened: as §1
# [4] = test system: Acinetobacter baumannii; assay: Antimicrobial activity against Acinetobacter baumannii assessed as inhibition of microbial growth after 24 hrs; procedure, shortened: as §1
# [5] = test system: Pseudomonas aeruginosa; assay: Antimicrobial activity against Pseudomonas aeruginosa assessed as inhibition of microbial growth after 24 hrs; procedure, shortened: as §1
# [6] = test system: Enterobacter cloacae; assay: Antimicrobial activity against Enterobacter cloacae assessed as inhibition of microbial growth after 24 hrs; procedure, shortened: as §1
SMILES,MIC [1],MIC [2],MIC [3],MIC [4],MIC [5],MIC [6]
CCCCCCCN1C(=N)NC[C@@H]1CCCCN1C[C@H]([C@@H](C)CC)NC1=N,inactive,inactive,inactive,inactive,inactive,inactive
N=C1NCCN1CCCC[C@H]1CNC(=N)N1CC1CCCCC1,inactive,inactive,inactive,inactive,inactive,inactive
CC[C@H](C)[C@H]1CN(CCCC[C@H]2CNC(=N)N2CC2CCCCC2)C(=N)N1CCc1cccc(C)c1,inactive,inactive,inactive,inactive,inactive,inactive
CC[C@H](C)[C@H]1CN(CCCC[C@H]2CNC(=N)N2CC2CCCCC2)C(=N)N1,inactive,inactive,inactive,inactive,inactive,inactive
CCC[C@@H]1CN(CCCC[C@H]2CNC(=N)N2CC2CCCCC2)C(=N)N1,inactive,inactive,inactive,inactive,inactive,inactive
CCC(C)CN1C(=N)N(CCCC[C@H]2CNC(=N)N2CC2CCCCC2)C[C@@H]1[C@@H](C)CC (some centres not stated),inactive,inactive,inactive,inactive,inactive,inactive
CCC(C)CN1CCN(CCCC[C@H]2CNC(=N)N2CC2CCCCC2)C1=N (some centres not stated),inactive,inactive,inactive,inactive,inactive,inactive
Cc1cccc(CCN2CCN(CCCC[C@H]3CNC(=N)N3CC3CCC(C)CC3)C2=N)c1 (some centres not stated),inactive,inactive,inactive,inactive,inactive,inactive
Cc1cccc(CCN2CCN(CCCC[C@H]3CNC(=N)N3CC3CCCCC3)C2=N)c1,inactive,inactive,inactive,inactive,inactive,inactive
CCCCCCCN1C(=N)NC[C@@H]1CCCCN1C[C@@H](CCC)N(CCc2cccc(C)c2)C1=N,inactive,inactive,inactive,inactive,inactive,inactive
CCCCCCCN1C(=N)NC[C@@H]1CCCCN1CCN(CC(C)CC)C1=N (some centres not stated),inactive,inactive,inactive,inactive,inactive,inactive
CC1CCC(CN2C(=N)NC[C@@H]2CCCCN2CCNC2=N)CC1 (some centres not stated),inactive,inactive,inactive,inactive,inactive,inactive
CCC[C@@H]1CN(CCCC[C@H]2CNC(=N)N2CC2CCCCC2)C(=N)N1CCc1cccc(C)c1,inactive,inactive,inactive,inactive,inactive,inactive

# The next lines start with the values.
MIC [1],MIC [2],MIC [3],MIC [4],MIC [5],MIC [6],SMILES
inactive,inactive,inactive,inactive,inactive,inactive,CCC[C@@H]1CN(CCCC[C@H]2CNC(=N)N2CC2CCCCC2)C(=N)N1CC(C)CC (some centres not stated)
inactive,inactive,inactive,inactive,inactive,inactive,CCCCCCCN1C(=N)NC[C@@H]1CCCCN1CCN(CCc2cccc(C)c2)C1=N
inactive,inactive,inactive,inactive,inactive,inactive,CCC(C)CN1CCN(CCCC[C@H]2CNC(=N)N2CC2CCC(C)CC2)C1=N (some centres not stated)
inactive,inactive,inactive,inactive,inactive,inactive,CC[C@H](C)[C@H]1CN(CCCC[C@H]2CNC(=N)N2CC2CCC(C)CC2)C(=N)N1 (some centres not stated)
inactive,inactive,inactive,inactive,inactive,inactive,CCCCCCCN1C(=N)NC[C@@H]1CCCCN1CCNC1=N
inactive,inactive,inactive,inactive,inactive,inactive,CCCCCCCN1C(=N)NC[C@@H]1CCCCN1C[C@@H](CCC)NC1=N
inactive,inactive,inactive,inactive,inactive,inactive,CCC(C)CN1C(=N)N(CCCC[C@H]2CNC(=N)N2CC2CCC(C)CC2)C[C@@H]1[C@@H](C)CC (some centres not stated)
inactive,inactive,inactive,inactive,inactive,inactive,CC[C@H](C)[C@H]1CN(CCCC[C@H]2CNC(=N)N2CC2CCC(C)CC2)C(=N)N1CCc1cccc(C)c1 (some centres not stated)
inactive,inactive,inactive,inactive,inactive,inactive,CCC[C@@H]1CN(CCCC[C@H]2CNC(=N)N2CC2CCC(C)CC2)C(=N)N1 (some centres not stated)
inactive,inactive,inactive,inactive,inactive,inactive,CCCCCCCN1C(=N)NC[C@@H]1CCCCN1C[C@H]([C@@H](C)CC)N(CCc2cccc(C)c2)C1=N
inactive,inactive,inactive,inactive,inactive,inactive,CCCCCCCN1C(=N)NC[C@@H]1CCCCN1C[C@H]([C@@H](C)CC)N(CC(C)CC)C1=N (some centres not stated)
inactive,inactive,inactive,inactive,inactive,inactive,CCCCCCCN1C(=N)NC[C@@H]1CCCCN1C[C@@H](CCC)N(CC(C)CC)C1=N (some centres not stated)
inactive,inactive,inactive,inactive,inactive,inactive,CCC[C@@H]1CN(CCCC[C@H]2CNC(=N)N2CC2CCC(C)CC2)C(=N)N1CCc1cccc(C)c1 (some centres not stated)
inactive,inactive,inactive,inactive,inactive,inactive,CCC[C@@H]1CN(CCCC[C@H]2CNC(=N)N2CC2CCC(C)CC2)C(=N)N1CC(C)CC (some centres not stated)
